In ChEMBL document CHEMBL4184148 (Bioorg Med Chem Lett, 2017) one finds IC50 and Activity data, which are given here for 2 compounds.

The test system of one assay is HEK293. The assay is described as follows: Cytotoxicity against human HEK293 cells assessed as reduction in cell viability after 72 hrs by CellTiter-Glo assay. The class given is cell-based. Conditions: HEK293, 72 h. In a few lines:
(§1)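 Cells were treated across a dose-response range for 72 h, and viability was read by CellTiter-Glo luminescence. Measurements were made in triplicate and reported with standard error.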
Background: In ATP-based viability assays light output follows the ATP content of the culture.

Assay [1] addresses Serine/threonine-protein kinase BRSK1 (Homo sapiens) (UniProt Q8TDC3). The assay is described as follows: Binding affinity to wild-type human partial length BRSK1 (M1 to E754 residues) expressed in Escherichia coli BL21 at 1 uM by Kinomescan method relative to control.
Assay [2] concerns the target Calcium/calmodulin-dependent protein kinase type 1G (Homo sapiens) (UniProt Q96NX5). Put plainly: Binding affinity to wild-type human partial length CAMK1G (M1 to A342 residues) expressed in Escherichia coli BL21 at 1 uM by Kinomescan method relative to control.
In assay [3] the target is Casein kinase I isoform epsilon (Homo sapiens) (UniProt P49674). The assay is described as follows: Binding affinity to wild-type human full length CSNK1E (M1 to K416 residues) expressed in Escherichia coli BL21 at 1 uM by Kinomescan method relative to control. In a few lines:
(§2)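 Run as one kinome-wide competition binding panel with each compound at a single fixed concentration. Results were plotted as a kinome-wide selectivity map.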

Assay [4] deals with Casein kinase II subunit alpha (Homo sapiens) (UniProt P68400). Put plainly: Binding affinity to wild-type human full length CSNK2A1 (M1 to Q391 residues) expressed in HEK293 cells at 1 uM by Kinomescan method relative to control. The class given is cell-based. In a few lines:
as §2

The target of assay [5] is Ephrin type-B receptor 2 (Homo sapiens) (UniProt P29323). The assay is described as follows: Binding affinity to wild-type human partial length EPHB2 (I597 to L902 residues) expressed in Escherichia coli BL21 at 1 uM by Kinomescan method relative to control.
For assay [6], the system named is Receptor-type tyrosine-protein kinase FLT3 (Homo sapiens), P36888 [K663Q]. Put plainly: Binding affinity to human partial length FLT3 K663Q mutant (V592 to Y969 residues) expressed in Escherichia coli BL21 at 1 uM by Kinomescan method relative to control.
Assay [7] has as its target MAP kinase-activated protein kinase 2 (Homo sapiens) (UniProt P49137). The assay is described as follows: Binding affinity to wild-type human partial length MAPKAPK2 (V48 to D345 residues) expressed in Escherichia coli BL21 at 1 uM by Kinomescan method relative to control.
The target in assay [8] is Serine/threonine-protein kinase MARK2 (Homo sapiens) (UniProt Q7KZI7). Put plainly: Binding affinity to wild-type human partial length MARK2 (M1 to R450 residues) expressed in Escherichia coli BL21 at 1 uM by Kinomescan method relative to control.
Assay [9] deals with Hepatocyte growth factor receptor (Homo sapiens) (UniProt P08581). Put plainly: Binding affinity to wild-type human partial length MET (D1010 to S1367 residues) expressed in Escherichia coli BL21 at 1 uM by Kinomescan method relative to control.
Assay [10] concerns the target Myosin-IIIb (Homo sapiens) (UniProt Q8WXR4). The assay is described as follows: Binding affinity to wild-type human partial length MYO3B (M1 to D357 residues) expressed in Escherichia coli BL21 at 1 uM by Kinomescan method relative to control.
Assay [11] has as its target Serine/threonine-protein kinase Nek3 (Homo sapiens) (UniProt P51956). The assay is described as follows: Binding affinity to wild-type human full length NEK3 (M1 to R506 residues) expressed in HEK293 cells at 1 uM by Kinomescan method relative to control. The class given is cell-based. In outline: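 Kinome-wide competition binding panel run by an outside provider, with each compound tested at a single concentration. Activity is read against the kinase panel.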

For assay [12], the system named is Phosphatidylinositol 4,5-bisphosphate 3-kinase catalytic subunit alpha isoform (Homo sapiens), P42336 [E545A]. Put plainly: Binding affinity to human partial length PIK3CA E545A mutant (R108 to N1068 residues) expressed in HEK293 cells at 1 uM by Kinomescan method relative to control. The class given is cell-based.
The target of assay [13] is Serine/threonine-protein kinase PLK4 (Homo sapiens) (UniProt O00444). The assay is described as follows: Binding affinity to wild-type human partial length PLK4 (M1 to S273 residues) expressed in HEK293 cells at 1 uM by Kinomescan method relative to control. The class given is cell-based.
The subject of assay [14] is HCT-116. The assay is described as follows: Cytotoxicity against human HCT116 cells assessed as reduction in cell viability after 72 hrs by CellTiter-Glo assay. The class given is functional, cell-based. The note with it: HCT-116, 72 h. In a few lines: as §1
For assay [15], the system named is HCT-116. Put plainly: Cytotoxicity against human HCT116 cells assessed as reduction in cell viability up to 33.3 uM after 72 hrs by CellTiter-Glo assay relative to control. The class given is functional.
The next assay concerns PC-3. Put plainly: Cytotoxicity against human PC3 cells assessed as reduction in cell viability up to 33.3 uM after 72 hrs by CellTiter-Glo assay relative to control. The class given is functional.

Ephrin type-B receptor 2 (Homo sapiens), sequence (P29323 whole entry, the tested form may be a part): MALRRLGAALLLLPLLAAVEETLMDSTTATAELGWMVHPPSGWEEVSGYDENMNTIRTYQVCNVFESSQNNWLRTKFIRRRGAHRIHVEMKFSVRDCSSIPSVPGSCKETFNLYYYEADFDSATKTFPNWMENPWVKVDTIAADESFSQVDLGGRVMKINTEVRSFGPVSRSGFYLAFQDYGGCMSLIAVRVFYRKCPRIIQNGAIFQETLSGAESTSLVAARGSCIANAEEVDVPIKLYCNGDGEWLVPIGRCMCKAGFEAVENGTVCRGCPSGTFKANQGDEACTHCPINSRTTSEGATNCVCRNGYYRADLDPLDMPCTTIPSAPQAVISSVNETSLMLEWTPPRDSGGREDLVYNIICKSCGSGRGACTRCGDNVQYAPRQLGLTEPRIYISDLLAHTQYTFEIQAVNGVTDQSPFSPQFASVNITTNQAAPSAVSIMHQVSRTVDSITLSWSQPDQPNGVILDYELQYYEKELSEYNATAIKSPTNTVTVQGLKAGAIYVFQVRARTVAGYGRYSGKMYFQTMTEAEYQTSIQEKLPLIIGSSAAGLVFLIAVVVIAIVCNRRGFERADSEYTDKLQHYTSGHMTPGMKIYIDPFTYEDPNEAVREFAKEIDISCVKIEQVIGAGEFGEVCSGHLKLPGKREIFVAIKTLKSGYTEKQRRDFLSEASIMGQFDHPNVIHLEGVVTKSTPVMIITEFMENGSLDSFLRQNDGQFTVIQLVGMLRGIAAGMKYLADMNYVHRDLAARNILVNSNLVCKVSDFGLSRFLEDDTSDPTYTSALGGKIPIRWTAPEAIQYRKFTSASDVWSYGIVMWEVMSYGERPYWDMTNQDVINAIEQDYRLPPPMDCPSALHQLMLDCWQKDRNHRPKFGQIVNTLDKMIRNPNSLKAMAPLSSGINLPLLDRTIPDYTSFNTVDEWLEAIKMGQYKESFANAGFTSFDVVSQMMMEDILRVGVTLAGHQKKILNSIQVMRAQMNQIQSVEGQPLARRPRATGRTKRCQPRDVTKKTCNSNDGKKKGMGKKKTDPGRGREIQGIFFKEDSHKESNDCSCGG
Calcium/calmodulin-dependent protein kinase type 1G (Homo sapiens), sequence (Q96NX5 whole entry, the tested form may be a part, canonical isoform): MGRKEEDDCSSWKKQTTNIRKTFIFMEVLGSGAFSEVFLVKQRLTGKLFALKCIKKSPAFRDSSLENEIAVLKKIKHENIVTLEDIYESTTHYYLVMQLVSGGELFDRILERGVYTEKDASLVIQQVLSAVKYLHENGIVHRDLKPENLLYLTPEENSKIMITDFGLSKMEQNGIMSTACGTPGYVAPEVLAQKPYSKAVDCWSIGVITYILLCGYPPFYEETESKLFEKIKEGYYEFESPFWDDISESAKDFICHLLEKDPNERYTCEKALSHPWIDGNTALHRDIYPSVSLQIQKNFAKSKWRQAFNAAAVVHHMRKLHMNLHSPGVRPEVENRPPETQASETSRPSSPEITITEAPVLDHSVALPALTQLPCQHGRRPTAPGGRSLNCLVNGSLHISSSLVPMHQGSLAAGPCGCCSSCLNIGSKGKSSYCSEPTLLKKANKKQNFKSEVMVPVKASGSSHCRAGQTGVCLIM
Casein kinase I isoform epsilon (Homo sapiens), sequence (P49674 whole entry, looked up, the tested form may be a part, canonical isoform): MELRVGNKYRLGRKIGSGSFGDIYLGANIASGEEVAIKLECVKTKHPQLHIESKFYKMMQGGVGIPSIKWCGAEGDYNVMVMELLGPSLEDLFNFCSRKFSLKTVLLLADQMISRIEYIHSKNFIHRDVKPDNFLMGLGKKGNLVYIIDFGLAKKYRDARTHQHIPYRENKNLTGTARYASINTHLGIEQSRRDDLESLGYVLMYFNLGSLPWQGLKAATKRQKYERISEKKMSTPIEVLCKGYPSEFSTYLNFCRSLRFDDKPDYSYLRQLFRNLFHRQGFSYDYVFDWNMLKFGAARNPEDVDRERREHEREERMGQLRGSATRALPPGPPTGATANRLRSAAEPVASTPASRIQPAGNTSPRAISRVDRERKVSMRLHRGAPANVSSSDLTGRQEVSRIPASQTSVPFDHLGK
Phosphatidylinositol 4,5-bisphosphate 3-kinase catalytic subunit alpha isoform (Homo sapiens), P42336 [E545A], sequence (P42336 whole entry E545A, the tested form may be a part, canonical isoform): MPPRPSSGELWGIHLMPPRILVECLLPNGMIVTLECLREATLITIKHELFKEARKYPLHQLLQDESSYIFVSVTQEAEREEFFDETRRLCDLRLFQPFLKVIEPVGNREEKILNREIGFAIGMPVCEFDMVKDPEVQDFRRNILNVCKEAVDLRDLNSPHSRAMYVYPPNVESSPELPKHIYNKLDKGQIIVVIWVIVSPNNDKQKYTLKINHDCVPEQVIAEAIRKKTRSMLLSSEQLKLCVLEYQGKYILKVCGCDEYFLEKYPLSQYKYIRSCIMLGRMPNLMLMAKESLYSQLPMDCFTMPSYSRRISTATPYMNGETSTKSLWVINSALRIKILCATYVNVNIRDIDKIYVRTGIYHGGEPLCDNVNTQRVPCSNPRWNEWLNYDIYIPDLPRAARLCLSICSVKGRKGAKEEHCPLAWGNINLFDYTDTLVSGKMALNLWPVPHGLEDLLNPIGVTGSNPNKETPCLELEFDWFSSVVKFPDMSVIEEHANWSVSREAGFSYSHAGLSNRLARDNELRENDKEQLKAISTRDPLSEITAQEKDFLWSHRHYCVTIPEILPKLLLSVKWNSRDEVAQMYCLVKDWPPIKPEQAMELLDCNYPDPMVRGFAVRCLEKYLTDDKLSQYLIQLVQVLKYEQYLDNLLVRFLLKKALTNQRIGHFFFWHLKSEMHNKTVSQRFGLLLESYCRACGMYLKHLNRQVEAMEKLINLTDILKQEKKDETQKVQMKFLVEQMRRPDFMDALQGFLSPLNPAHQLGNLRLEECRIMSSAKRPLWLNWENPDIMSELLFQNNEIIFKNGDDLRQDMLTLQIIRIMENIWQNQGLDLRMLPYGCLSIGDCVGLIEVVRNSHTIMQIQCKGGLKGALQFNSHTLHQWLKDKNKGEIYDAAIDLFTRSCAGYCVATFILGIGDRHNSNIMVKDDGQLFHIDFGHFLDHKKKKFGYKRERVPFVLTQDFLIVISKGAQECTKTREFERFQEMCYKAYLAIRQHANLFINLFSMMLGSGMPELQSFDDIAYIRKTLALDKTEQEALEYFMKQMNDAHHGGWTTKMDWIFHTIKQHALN
Serine/threonine-protein kinase BRSK1 (Homo sapiens), sequence (Q8TDC3 whole entry, the tested form may be a part): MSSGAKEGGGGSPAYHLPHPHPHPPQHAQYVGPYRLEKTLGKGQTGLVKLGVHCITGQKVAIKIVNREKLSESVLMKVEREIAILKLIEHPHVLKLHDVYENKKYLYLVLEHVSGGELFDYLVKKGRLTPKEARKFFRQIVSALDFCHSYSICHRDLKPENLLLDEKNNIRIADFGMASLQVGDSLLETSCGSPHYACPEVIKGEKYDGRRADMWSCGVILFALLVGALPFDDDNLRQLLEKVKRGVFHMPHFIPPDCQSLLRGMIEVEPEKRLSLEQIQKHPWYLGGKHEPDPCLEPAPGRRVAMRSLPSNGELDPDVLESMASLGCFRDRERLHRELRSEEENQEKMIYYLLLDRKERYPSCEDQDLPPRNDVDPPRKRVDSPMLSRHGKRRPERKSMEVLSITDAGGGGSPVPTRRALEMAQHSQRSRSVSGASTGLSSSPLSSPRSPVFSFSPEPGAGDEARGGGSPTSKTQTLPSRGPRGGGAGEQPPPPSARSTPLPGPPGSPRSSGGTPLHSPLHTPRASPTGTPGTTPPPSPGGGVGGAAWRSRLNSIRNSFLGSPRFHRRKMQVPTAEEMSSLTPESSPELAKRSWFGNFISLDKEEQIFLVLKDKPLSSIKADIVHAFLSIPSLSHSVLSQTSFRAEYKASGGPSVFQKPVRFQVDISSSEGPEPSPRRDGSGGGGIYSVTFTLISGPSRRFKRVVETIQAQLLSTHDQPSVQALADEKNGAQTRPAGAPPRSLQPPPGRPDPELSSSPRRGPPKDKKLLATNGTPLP
Serine/threonine-protein kinase Nek3 (Homo sapiens), sequence (P51956 whole entry, the tested form may be a part): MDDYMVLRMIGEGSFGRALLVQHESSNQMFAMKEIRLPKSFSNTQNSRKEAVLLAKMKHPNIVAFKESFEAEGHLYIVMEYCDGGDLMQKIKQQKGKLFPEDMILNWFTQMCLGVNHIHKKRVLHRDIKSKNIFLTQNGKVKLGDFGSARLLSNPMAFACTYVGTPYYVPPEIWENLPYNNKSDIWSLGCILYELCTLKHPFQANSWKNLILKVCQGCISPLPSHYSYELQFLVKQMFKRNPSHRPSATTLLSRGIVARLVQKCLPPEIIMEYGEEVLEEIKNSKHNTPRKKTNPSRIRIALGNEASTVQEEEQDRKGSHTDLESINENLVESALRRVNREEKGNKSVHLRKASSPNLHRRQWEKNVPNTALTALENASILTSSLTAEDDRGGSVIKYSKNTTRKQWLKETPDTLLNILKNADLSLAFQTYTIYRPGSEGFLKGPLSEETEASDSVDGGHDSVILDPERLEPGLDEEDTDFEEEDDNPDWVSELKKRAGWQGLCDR
MAP kinase-activated protein kinase 2 (Homo sapiens), sequence (P49137 whole entry, looked up, the tested form may be a part): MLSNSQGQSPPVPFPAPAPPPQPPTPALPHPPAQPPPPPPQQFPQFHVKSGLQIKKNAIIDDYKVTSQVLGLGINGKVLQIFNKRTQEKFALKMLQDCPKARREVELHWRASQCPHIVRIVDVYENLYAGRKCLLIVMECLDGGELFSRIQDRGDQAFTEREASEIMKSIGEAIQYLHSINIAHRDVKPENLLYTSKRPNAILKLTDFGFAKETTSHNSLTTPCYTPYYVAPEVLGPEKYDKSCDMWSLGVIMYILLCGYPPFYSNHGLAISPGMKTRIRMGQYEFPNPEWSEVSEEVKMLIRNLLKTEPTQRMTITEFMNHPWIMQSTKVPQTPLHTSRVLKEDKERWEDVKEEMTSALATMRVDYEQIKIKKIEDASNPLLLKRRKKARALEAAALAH

`CCC(=O)Nc1ccc(C(=O)Nc2ccc(Nc3ncc4c(n3)N(C)c3ccc(C)cc3C(=O)N4C)cc2)cc1`: the IC50 (commonly the concentration at which inhibition is half-maximal) in the assay on HEK293 stood at 100 nM. For the same compound, the Activity in assay [1] amounted to 90%; in [2] it was 100%; in [3] it was 94%; in [4] it was 47%; in assay [5], 93%; in assay [6], 81%. The Activity in [7] worked out at 100%; in assay [8] it was 100%; in assay [9], 90%; in [10], 100%; in assay [11], 70%; in [12] it was 93%. This compound gave an Activity in [13] of 8.2%.

In the case of `C=CC(=O)Nc1ccc(C(=O)Nc2ccc(Nc3ncc4c(n3)N(C)c3ccc(C)cc3C(=O)N4C)cc2)cc1`, the IC50 in the assay on HCT-116 [14] was found to be 845 nM. In addition, the Activity in the assay on HCT-116 [15] came out at 50%; with PC-3, 50%; in assay [1], 100%; in assay [2], 100%; in assay [3] it was 100%; in assay [4], 95%. The Activity in assay [5] is 96%; in assay [6], 99%; in assay [7], 98%; in assay [8], 100%; in assay [9] it was 100%; in assay [10], 100%. The figures for the Activity in assay [11], in [12] and in [13] were 84%, 78% and 71%, respectively.
